Test results from ChEMBL document CHEMBL4229380, “Arylureas derived from colchicine: Enhancement of colchicine oncogene downregulation activity” (Eur J Med Chem, 2018).

Assays:
[1] = system: HT-29; experiment: Induction of apoptosis in human HT-29 cells assessed as necrotic cells at 1 nM after 48 hrs by Annexin V-FITC staining-based flow cytometric analysis (reference value: 2 +/- 6%); assay type: functional
[2] = system: HEK293; experiment: Antiproliferative activity against human HEK293 cells after 2 days by MTT assay; assay type: cell-based; conditions: HEK293, 48 h
Summary of the method: (§1)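 Cells (5×10^3 per well) in DMEM with 10% FBS, glucose, glutamine and antibiotics were exposed to serial dilutions (stocks in DMSO) for 2 days at 37 °C, 5% CO2. MTT was added for 3 h, formazan was dissolved in DMSO and absorbance read at 490 nm. Viability was taken as % of untreated cells. IC50 was read graphically from three independent experiments.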

[3] = system: HT-29; experiment: Induction of apoptosis in human HT-29 cells assessed as apoptotic cells at 1 nM after 48 hrs by Annexin V-FITC staining-based flow cytometric analysis (reference value: 13 +/- 3%); assay type: functional
[4] = system: HT-29; experiment: Effect on VEGFR2 protein expression in human HT-29 cells assessed as VEGFR2 level at 1 nM after 48 hrs by ELISA; assay type: functional
Summary of the method: (§2)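 HT-29 cells (1.5×10^5 per well, 24 h pre-culture) were treated 48 h and washed in PBS. They were lysed in Tris pH 7.4 buffer with detergents, phosphatase inhibitors, PMSF and protease inhibitors. Lysates were adjusted to 200 µg/mL protein (Bradford) and total c-Myc or VEGFR-2 was measured by sandwich ELISA kit. Values are % of DMSO control, ≥3 measurements.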

[5] = system: HeLa; experiment: Antiproliferative activity against human HeLa cells after 2 days by MTT assay; assay type: functional, cell-based; conditions: 48 h; summary of the method: as §1
[6] = system: HT-29; experiment: Effect on c-MYC protein expression in human HT-29 cells assessed as c-MYC level at 1 nM after 48 hrs by ELISA; assay type: functional; summary of the method: as §2
[7] = system: MCF7; experiment: Antiproliferative activity against human MCF7 cells after 2 days by MTT assay; assay type: functional, cell-based; conditions: MCF7, 48 h; summary of the method: as §1
[8] = system: HT-29; experiment: Induction of apoptosis in human HT-29 cells assessed as viable cells at 1 nM after 48 hrs by Annexin V-FITC staining-based flow cytometric analysis (reference value: 82 +/- 1%); assay type: functional; conditions: HT-29, 48 h, read-out: Activity
[9] = system: HT-29; experiment: Effect on VEGF protein expression in human HT-29 cells assessed as secreted VEGF level in culture media at 1 nM after 48 hrs by ELISA
[10] = system: HT-29; experiment: Effect on hTERT gene expression in human HT-29 cells assessed as hTERT level at 1 nM after 48 hrs by RT-qPCR analysis; assay type: functional
Summary of the method: (§3)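 HT-29 cells at 70–80% confluence were seeded at 1.5×10^5 per well and left 24 h, then treated 48 h, with DMSO as control. Total RNA was extracted and VEGF-A, c-Myc and hTERT were quantified by TaqMan qPCR, normalized to β-actin and to living cell number. Results are % expression versus control, at least three measurements.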

[11] = system: HT-29; experiment: Effect on c-MYC gene expression in human HT-29 cells assessed as c-MYC level at 1 nM after 48 hrs by RT-qPCR analysis; assay type: functional; summary of the method: as §3
[12] = system: HT-29; experiment: Effect on VEGF gene expression in human HT-29 cells assessed as VEGF level at 1 nM after 48 hrs by RT-qPCR analysis; assay type: functional; summary of the method: as §3
[13] = system: HT-29; experiment: Antiproliferative activity against human HT-29 cells after 2 days by MTT assay; assay type: functional, cell-based; conditions: HT-29, 48 h; summary of the method: as §1

IC50 [5]: 12 nM
IC50 [7]: 1.5 nM
IC50 [13]: 1.2 nM
Compound: COc1cc2c(c(OC)c1OC)-c1ccc(OC)c(=O)cc1[C@@H](NC(=O)Nc1ccc(-c3ccccc3)cc1)CC2
Activity [1]: 3%
IC50 [2]: 1.7 nM
Activity [3]: 11%
Activity [4]: 74%
Activity [6]: 119%
viability at 0.001 µM [8]: 86%
Activity [9]: 72%
Activity [10]: 60%
Activity [11]: 85%
Activity [12]: 72%
